Source: PubChem BioAssay
PLAP act = activates human placental alkaline phosphatase; activation fold at 20 µM; AID 696; purified PLAP enzyme, luminescent substrate read-out; stronger effect = higher value; hit rate 1.2% among 96,000; in the data active = activation fold above about 2
Target sequence (P05187 whole entry, looked up): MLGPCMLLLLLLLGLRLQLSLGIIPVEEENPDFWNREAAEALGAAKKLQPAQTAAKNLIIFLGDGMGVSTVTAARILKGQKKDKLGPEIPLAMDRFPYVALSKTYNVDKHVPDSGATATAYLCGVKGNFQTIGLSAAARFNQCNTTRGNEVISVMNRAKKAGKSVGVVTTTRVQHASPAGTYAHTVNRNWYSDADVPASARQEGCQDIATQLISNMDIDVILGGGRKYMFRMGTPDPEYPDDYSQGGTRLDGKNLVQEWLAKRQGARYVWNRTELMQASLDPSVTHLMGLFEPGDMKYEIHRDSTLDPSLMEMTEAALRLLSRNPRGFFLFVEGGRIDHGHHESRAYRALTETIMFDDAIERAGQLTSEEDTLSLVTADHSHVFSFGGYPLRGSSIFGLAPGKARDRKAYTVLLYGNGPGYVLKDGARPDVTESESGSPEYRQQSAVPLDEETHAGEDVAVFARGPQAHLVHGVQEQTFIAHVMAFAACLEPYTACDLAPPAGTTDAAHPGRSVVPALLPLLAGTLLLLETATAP
PostGolgi yeast = growth inhibition of a yeast mutant, post-Golgi transport screen | post-Golgi transport phenotypic cell assay | inhibition, % at 10 µM | hit rate 0.9% among 98,000 | AID 739;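 also: yeast cells grown in 1536-well plates; yeast grown about 18 h at 30C before absorbance read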
Ecoli tolC = E. coli tolC mutant growth inhibition. E. coli BW25113 tolC mutant growth, OD615. growth inhibition, % at 10 µM (by protocol). hit rate 2.2% among 65,000;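 active = growth inhibition at or above a cutoff equal to the mean over every tested compound plus 3 SD, cut at about 60% in these data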;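 also: growth measured after 20 h incubation at 37 °C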
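Assay system: tolC-deleted E. coli BW25113. Medium: kanamycin-containing LB broth (50 µg/mL). Dosing: 10 µM final, single dose. Timing: bacterial growth with compound for 20 h at 37 °C. Detection: A615 absorbance measurement. Read-out basis: growth inhibition in percent.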
PostGolgi ctrl = inhibits growth of the yeast control strain; efflux-deficient yeast background strain, growth absorbance A615, 16 h; inhibition, % at 10 µM; hit rate 5% among 98,000
E coli WT exp = blocks growth of wild type E. coli BW25113; OD600 absorbance; growth inhibition, % at 100 µM; hit rate 0.15% among 98,000;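 active = growth inhibition above about 50% at one test dose, limit read from the data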;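 also: growth measured after 20 h incubation at 37 °C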
* hit, by the source's call. In the library only some 7.2% were active in any assay of this set; here they are far more common. Rule as the data show it, unless noted: active = inhibition above about 30%; inactive = the rest.

How did C=C(Cl)COc1ccc2c(CC)cc(=O)oc2c1 do in these assays?
PLAP act: 0.9; PostGolgi yeast: -8; Ecoli tolC: -1; PostGolgi ctrl: 7; E coli WT exp: 9

How did COc1cc(/C=N/N2C(=O)CSC2=S)ccc1O do in these assays?
PLAP act: 2.2*; PostGolgi yeast: -6; PostGolgi ctrl: 2; E coli WT exp: 8

Results for S=c1nc(-c2ccccc2)[nH]n1-c1ccccc1 ?
PLAP act: 1.1; PostGolgi yeast: -3; Ecoli tolC: 1; PostGolgi ctrl: 12; E coli WT exp: -9

What do the screens show for `COC(=O)c1cc(NCc2ccccc2F)ccc1N1CCOCC1`?
PLAP act: 1.5; PostGolgi yeast: 20; PostGolgi ctrl: 7; E coli WT exp: -4

What do the screens show for `C1CNCCNCCNCCN1`?
Ecoli tolC: 1

What do the screens show for `COc1ccc(-c2csc(N(CC3CCCO3)C(=O)c3ccco3)n2)cc1` (centres undefined)?
PLAP act: 1; PostGolgi yeast: 18; Ecoli tolC: 61*; PostGolgi ctrl: 24; E coli WT exp: 5

Results for C(=N\Nc1nc2ccccc2s1)/c1ccco1 ?
PLAP act: 1.1; PostGolgi yeast: 2; PostGolgi ctrl: 21; E coli WT exp: 3

What do the screens show for `Cc1ccc(S(=O)(=O)Nc2nc(C)c(NC(=O)Nc3ccc(Cl)cc3Cl)s2)cc1`?
PLAP act: 1.3; PostGolgi yeast: 5; PostGolgi ctrl: 41*; E coli WT exp: -2

What do the screens show for `O=C(Nc1ccc(Cl)cc1)OCCn1nnnc1C(c1ccccc1Cl)N1CCOCC1` (centres undefined)?
PLAP act: 1.5; PostGolgi yeast: 3; PostGolgi ctrl: 0; E coli WT exp: 15

What do the screens show for `O=C(c1ccc2c(c1)N(Cc1ccccc1)C(=O)c1ccccc1S2)N1CCCC1`?
PLAP act: 1.4; PostGolgi yeast: 29; PostGolgi ctrl: 45*; E coli WT exp: -6

Results for CCCn1c(SCC(=O)NC(C)C23CC4CC(CC(C4)C2)C3)n[nH]c1=O (centres undefined) ?
PLAP act: 1.4; PostGolgi yeast: -2; PostGolgi ctrl: 38*; E coli WT exp: 2

What do the screens show for `Cc1ccc(NC(=O)c2ccc(OC(=O)c3cc4ccccc4o3)cc2)cc1`?
PLAP act: 0.9; PostGolgi yeast: 22; PostGolgi ctrl: 1; E coli WT exp: -13

Results for COc1ccc(-c2nnc3sc(COc4ccccc4)nn23)cc1 ?
PLAP act: 0.7; PostGolgi yeast: 4; Ecoli tolC: 22; PostGolgi ctrl: 20; E coli WT exp: -16

Results for CC(CCc1ccccc1)NC(=O)c1nnc(Cc2ccc(Cl)cc2)o1 (centres undefined) ?
PLAP act: 0.9; PostGolgi yeast: -5; PostGolgi ctrl: 10; E coli WT exp: -9

What do the screens show for `Cc1cccc(-n2nc3c(c2NC(=O)CCC2CCCCC2)CS(=O)C3)c1C` (centres undefined)?
PostGolgi yeast: 8; Ecoli tolC: 22; PostGolgi ctrl: 0; E coli WT exp: 3

How did COc1ccc(-c2nnc(NC(=O)c3ccc(S(=O)(=O)N4CCc5ccccc5C4)cc3)o2)cc1 do in these assays?
PLAP act: 0.9; PostGolgi yeast: 7; Ecoli tolC: 94*; PostGolgi ctrl: 13; E coli WT exp: -13

What do the screens show for `COc1cccc(-n2ccnc2SCC(=O)Nc2ccccc2)c1`?
PLAP act: 0.9; PostGolgi yeast: -4; Ecoli tolC: 0; PostGolgi ctrl: 18; E coli WT exp: 3

What do the screens show for `O=C1C2ON(c3ccc(Br)cc3)C(c3cccnc3)C2C(=O)N1C1CCCCC1` (centres undefined)?
PLAP act: 1; PostGolgi yeast: 102*; Ecoli tolC: 8; PostGolgi ctrl: 85*; E coli WT exp: -3

Results for COC(=O)c1c(NC(=O)c2nn(C)cc2Cl)sc2c1CCCC2 ?
PostGolgi yeast: -2; Ecoli tolC: -1; PostGolgi ctrl: 33*; E coli WT exp: -4

Results for Cc1cc(C)c(NC(=O)C(C)c2cccc(C(=O)c3ccccc3)c2)c(C)c1 (centres undefined) ?
PLAP act: 0.9; PostGolgi yeast: 14; PostGolgi ctrl: 5; E coli WT exp: -14

How did N#C/C(=C\c1ccc(Sc2nc3ccccc3[nH]2)o1)c1ccccc1 do in these assays?
PLAP act: 1.5; PostGolgi yeast: -9; PostGolgi ctrl: 54*; E coli WT exp: -17

Results for Clc1ccc(OCc2nc(-c3ccccn3)n[nH]2)cc1 ?
PLAP act: 2.3*; PostGolgi yeast: -2; Ecoli tolC: 85*; PostGolgi ctrl: 0; E coli WT exp: 13

How did CC1(CC(=O)N/N=C/c2ccc(OCc3ccc(Cl)cc3Cl)cc2)OCCCO1 do in these assays?
PLAP act: 1.7; PostGolgi yeast: 1; PostGolgi ctrl: 42*; E coli WT exp: 12

How did CCn1cc(C(=O)NCc2ccccn2)c(=O)c2cc(F)c(N3CCN(C)CC3)cc21 do in these assays?
PLAP act: 1.4; PostGolgi yeast: 1; Ecoli tolC: 13; PostGolgi ctrl: 10; E coli WT exp: 100*

Results for Cn1ncc(C#N)c1NC(=O)c1cc(-c2ccccc2Cl)on1 ?
PLAP act: 1.2; PostGolgi yeast: -5; PostGolgi ctrl: 30*; E coli WT exp: -9

What do the screens show for `O=C(N/N=C\c1cn(-c2ccccc2)nc1-c1ccccc1)c1ccc2c(c1)OCO2`?
PLAP act: 1.2; PostGolgi yeast: -6; PostGolgi ctrl: 34*; E coli WT exp: -7

Results for CCCN(CCC)C(=O)CC(c1ccccc1)c1cc(Br)ccc1O (centres undefined) ?
PLAP act: 1.4; PostGolgi yeast: -5; PostGolgi ctrl: 47*; E coli WT exp: -12

Results for COc1cc(NC(=O)c2c(-c3ccccc3Cl)noc2C)c2ncccc2c1 ?
Ecoli tolC: 17

What do the screens show for `CCCCCn1c(SCc2ccncc2)nc2cc(C(=O)NCc3ccco3)ccc2c1=O`?
PLAP act: 1.2; PostGolgi yeast: -2; Ecoli tolC: 44; PostGolgi ctrl: 43*; E coli WT exp: -24

What do the screens show for `Cc1ccc2ccc(S(=O)(=O)n3nc(C)cc3C)cc2c1`?
PLAP act: 1.2; PostGolgi yeast: -8; Ecoli tolC: 78*; PostGolgi ctrl: 16; E coli WT exp: 6

How did COc1cccc(C2C(C(N)=O)=C(C)Nc3nc(-c4ccccc4Cl)nn32)c1 (centres undefined) do in these assays?
PLAP act: 1.1; PostGolgi yeast: -11; Ecoli tolC: 5; PostGolgi ctrl: 0; E coli WT exp: 6

How did CCOc1ccc(N(CC(=O)Nc2cccc(F)c2)S(=O)(=O)c2c(C)noc2C)cc1 do in these assays?
PLAP act: 1; PostGolgi yeast: -7; Ecoli tolC: 8; PostGolgi ctrl: -1; E coli WT exp: -3

How did Fc1ccc(C2CC(c3ccco3)=NN2c2ccccc2)cc1 (centres undefined) do in these assays?
PLAP act: 0.9; PostGolgi yeast: 5; PostGolgi ctrl: 11; E coli WT exp: -1

Results for CC1(C)CC(=O)C(CCC(=O)c2ccccc2)C(C)(C)N1 (centres undefined) ?
PLAP act: 1; PostGolgi yeast: 26; Ecoli tolC: -3; PostGolgi ctrl: 5; E coli WT exp: 1

How did Cc1ccc(Cc2c(C)nc3c(C(=O)O)cnn3c2C)cc1 do in these assays?
Ecoli tolC: 2
